Results pooled from the literature.
Cell line: 786-0
Observed: cell growth or viability

| SMILES | test | setting | measurement | value |
| --- | --- | --- | --- | --- |
| CC(C)c1c(Sc2ccc(C(=O)N[C@@H](CCC(=O)O)C(=O)O)cc2)[nH]c2nc(N)nc(N)c12 |  |  | GI50 | 5580 nM |
| CC(=O)O[C@H]1C(=O)[C@@]2(C)[C@H]([C@H](OC(=O)c3ccccc3)[C@]3(O)C[C@H](OC(=O)[C@H](O)[C@@H](NC(=O)c4ccccc4)c4ccccc4)C(C)=C1C3(C)C)[C@]1(OC(C)=O)CO[C@@H]1C[C@@H]2O |  | 110 h | IC50 | 0.005 µM |
| S=C([S][Au-][P+](CCCCCC[P+]([Au-][S]C(=S)n1cccn1)(c1ccccc1)c1ccccc1)(c1ccccc1)c1ccccc1)n1cccn1 |  |  | GI50 | 9800 nM |
| COc1cc(-c2ccc(-c3ccc(C(=N)N)nc3)s2)cc(OC)c1OC |  |  | GI50 | 2120 nM |
| Cc1cc(C)n(C(=S)[S][Au][PH](CCCCCC[PH]([Au][S]C(=S)n2nc(C)cc2C)(c2ccccc2)c2ccccc2)(c2ccccc2)c2ccccc2)n1 |  |  | GI50 | 3100 nM |
| CCCc1c(Sc2ccc(C(=O)N[C@@H](CCC(=O)O)C(=O)O)cc2)[nH]c2nc(N)nc(N)c12 |  |  | GI50 | ≤ 10 nM |
| COc1ccc(C(=O)/C=C/c2cc3c(cc2Br)OCO3)cc1S(N)(=O)=O | SRB | 10 µM | inhibition | 140% |
| COc1ccc(-c2ccc(-c3ccc(C(=N)N)nc3)s2)cc1Cl |  |  | GI50 | 2000 nM |
| CC1=CC(=O)C(C(C)C)=CC1=O | CCK-8 | 48 h | IC50 | 43 µM |
| COc1ccc(C(=O)/C=C/c2ccccc2Br)cc1S(N)(=O)=O | SRB | 48 h | GI50 | 1800 nM |
| COc1cccc(Oc2ccccc2NC(=O)CNC(=O)c2cccc3ccccc23)c1 | SRB | 48 h | GI50 | 490 nM |
